According to ChEMBL document CHEMBL3817777, “A new motif for inhibitors of geranylgeranyl diphosphate synthase” (Bioorg Med Chem, 2016):
pEC50: −log10 of the molar value. Activity calls are given as the source filed them. The calls are words filed in the database; no cut-off is given here.

Legend:
[1] = biological target: T1, Geranylgeranyl pyrophosphate synthase (Homo sapiens) (UniProt O95749); experiment: Inhibition of GGDPS in human RPMI8266 cells assessed as lambda light chain levels after 48 hrs by ELISA; type: cell-based
T1 sequence (whole entry): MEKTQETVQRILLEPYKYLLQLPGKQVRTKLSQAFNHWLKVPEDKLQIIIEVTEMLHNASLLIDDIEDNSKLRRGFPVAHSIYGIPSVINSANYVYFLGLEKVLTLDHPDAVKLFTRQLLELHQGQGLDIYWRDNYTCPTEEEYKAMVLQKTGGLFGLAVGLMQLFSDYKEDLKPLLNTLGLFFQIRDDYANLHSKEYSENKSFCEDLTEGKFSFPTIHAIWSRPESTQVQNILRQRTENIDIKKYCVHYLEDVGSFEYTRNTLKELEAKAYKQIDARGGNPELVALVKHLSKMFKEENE

[2] = biological target: T1, Geranylgeranyl pyrophosphate synthase (Homo sapiens); experiment: Inhibition of GGDPS in human RPMI8266 cells assessed as disruption of Rap1a geranylgeranylation after 48 hrs by immunoblot analysis; type: cell-based
How it was run: (§1)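 Cells were lysed in RIPA buffer (0.15 M NaCl, 1% deoxycholate, 0.1% SDS, 1% Triton X-100, 0.05 M Tris HCl) with protease and phosphatase inhibitors. Protein was quantified by BCA, and equal amounts were run on SDS-PAGE and transferred to PVDF. Blots were probed for unmodified Rap1a, a GGTase I substrate, and detected with HRP secondary antibodies and ECL.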

[3] = Cytotoxicity against human ALMC2 cells after 48 hrs by MTT assay; type: functional, cell-based; details: ALMC2, 48 h
How it was run: (§2)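 Cells were plated at 2.5 ×10^4 cells/100 μL/well and exposed to compounds for 48 hrs. MTT (5 mg/mL in PBS) was then added for 4 hrs, and the product was solubilized overnight at 37 °C in 0.01 M HCl/10% SDS. Absorbance was read at 540 nm, with untreated controls set as 100% MTT activity. Each test ran in quadruplicate across three independent experiments, and EC50 is reported as mean ± standard deviation.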

[4] = Cytotoxicity against human RPMI8266 cells after 48 hrs by MTT assay; type: functional, cell-based; details: RPMI8266, 48 h; how it was run: as §2
[5] = Cytotoxicity against human MM1S cells after 48 hrs by MTT assay; type: functional, cell-based; details: MM1.S; how it was run: as §2
[6] = biological target: T1, Geranylgeranyl pyrophosphate synthase (Homo sapiens); experiment: Inhibition of GGDPS in human RPMI8266 cells assessed as disruption of Rap1a geranylgeranylation at 1 uM after 48 hrs by immunoblot analysis in presence of GGDP; type: cell-based; how it was run: as §1
[7] = biological target: T1, Geranylgeranyl pyrophosphate synthase (Homo sapiens); experiment: Inhibition of GGDPS in human RPMI8266 cells assessed as lambda light chain levels at 1 uM after 48 hrs by ELISA in presence of GGDP; type: cell-based
[8] = biological target: T1, Geranylgeranyl pyrophosphate synthase (Homo sapiens); experiment: Inhibition of GGDPS in human RPMI8266 cells assessed as lambda light chain levels at 5 uM after 48 hrs by ELISA in presence of mevalonate; type: cell-based
[9] = biological target: T1, Geranylgeranyl pyrophosphate synthase (Homo sapiens); experiment: Inhibition of GGDPS in human RPMI8266 cells assessed as lambda light chain levels at 5 uM after 48 hrs by ELISA in presence of GGDP; type: cell-based
[10] = biological target: T1, Geranylgeranyl pyrophosphate synthase (Homo sapiens); experiment: Inhibition of GGDPS in human RPMI8266 cells assessed as disruption of Rap1a geranylgeranylation at 5 uM after 48 hrs by immunoblot analysis in presence of GGDP; type: cell-based; how it was run: as §1
[11] = biological target: T1, Geranylgeranyl pyrophosphate synthase (Homo sapiens); experiment: Inhibition of GGDPS in human RPMI8266 cells assessed as disruption of Rap1a geranylgeranylation at 5 uM after 48 hrs by immunoblot analysis in presence of mevalonate; type: cell-based; how it was run: as §1
[12] = biological target: T1, Geranylgeranyl pyrophosphate synthase (Homo sapiens); experiment: Inhibition of GGDPS in human RPMI8266 cells assessed as disruption of Rap1a geranylgeranylation at low concentrations after 48 hrs by immunoblot analysis; type: cell-based; how it was run: as §1
[13] = biological target: T1, Geranylgeranyl pyrophosphate synthase (Homo sapiens); experiment: Inhibition of GGDPS in human RPMI8266 cells assessed as lambda light chain levels at low concentrations after 48 hrs by ELISA; type: cell-based

inhibition [1] | inhibition [2] | inhibition [6] | inhibition [7] | inhibition [8] | inhibition [9] | inhibition [10] | inhibition [11] | inhibition [12] | inhibition [13] | Structure (SMILES) | pEC50 [3] | pEC50 [4] | pEC50 [5]
Dose-dependent effect | Dose-dependent effect | – | – | – | – | – | – | – | – | CC(C)=CCC/C(C)=C/CC(P(=O)(OCC[C@@H](C)CCC=C(C)C)OCOC(=O)C(C)(C)C)P(=O)(OCOC(=O)C(C)(C)C)OCOC(=O)C(C)(C)C (stereo partly drawn) | 4.90 | 5.15 | 5.24
Dose-dependent effect | Dose-dependent effect | inactive | inactive | – | – | – | – | – | – | CC(C)=CCC/C(C)=C/CC(C)(P(=O)(OCC[C@@H](C)CCC=C(C)C)OCOC(=O)C(C)(C)C)P(=O)(OCOC(=O)C(C)(C)C)OCOC(=O)C(C)(C)C (stereo partly drawn) | 5.27 | 5.80 | 5.57
– | – | – | – | – | – | – | – | Active | Active | CC(C)=CCC/C(C)=C/CC(C)(P(=O)(OCC[C@H](C)CCC=C(C)C)OCOC(=O)C(C)(C)C)P(=O)(OCOC(=O)C(C)(C)C)OCOC(=O)C(C)(C)C (stereo partly drawn) | – | – | –
Dose-dependent effect | Dose-dependent effect | – | – | – | – | – | – | – | – | CC(C)=CCC/C(C)=C/CC(CC=C(C)C)(P(=O)(OCC[C@@H](C)CCC=C(C)C)OCOC(=O)C(C)(C)C)P(=O)(OCOC(=O)C(C)(C)C)OCOC(=O)C(C)(C)C (stereo partly drawn) | 4.55 | 5.14 | 4.60

More lines, now with the values behind:

Structure (SMILES) | inhibition [1] | inhibition [2] | inhibition [6] | inhibition [7] | inhibition [8] | inhibition [9] | inhibition [10] | inhibition [11] | inhibition [12] | inhibition [13] | pEC50 [3] | pEC50 [4] | pEC50 [5]
CC[C@H](C)C(=O)O[C@H]1C[C@@H](C)C=C2C=C[C@H](C)[C@H](CC[C@@H]3C[C@@H](O)CC(=O)O3)[C@H]21 | – | – | – | – | inactive | inactive | inactive | inactive | – | – | – | – | –
CC(C)=CCC/C(C)=C/CC(C/C=C(\C)CCC=C(C)C)(P(=O)(OCC[C@@H](C)CCC=C(C)C)OCOC(=O)C(C)(C)C)P(=O)(OCOC(=O)C(C)(C)C)OCOC(=O)C(C)(C)C (stereo partly drawn) | Dose-dependent effect | Dose-dependent effect | – | – | – | – | – | – | – | – | < 4.00 | 4.57 | 4.32
C=CCC(C/C=C(\C)CCC=C(C)C)(P(=O)(OCC[C@@H](C)CCC=C(C)C)OCOC(=O)C(C)(C)C)P(=O)(OCOC(=O)C(C)(C)C)OCOC(=O)C(C)(C)C (stereo partly drawn) | Dose-dependent effect | Dose-dependent effect | – | – | – | – | – | – | – | – | 4.60 | 5.08 | 4.97
